Experimental data reported in ChEMBL document CHEMBL3393017, “Flavokawains B and C, melanogenesis inhibitors, isolated from the root of Piper methysticum and synthesis of analogs” (Bioorg Med Chem Lett, 2015).
pIC50: −log10 of the molar value.

How the values were obtained:
Tyrosinase = target: T1, Tyrosinase (Agaricus bisporus, UniProt O42713); experiment: Inhibition of mushroom tyrosinase using L-tyrosine as substrate after 20 mins by microplate reader
T1 sequence (O42713 whole entry): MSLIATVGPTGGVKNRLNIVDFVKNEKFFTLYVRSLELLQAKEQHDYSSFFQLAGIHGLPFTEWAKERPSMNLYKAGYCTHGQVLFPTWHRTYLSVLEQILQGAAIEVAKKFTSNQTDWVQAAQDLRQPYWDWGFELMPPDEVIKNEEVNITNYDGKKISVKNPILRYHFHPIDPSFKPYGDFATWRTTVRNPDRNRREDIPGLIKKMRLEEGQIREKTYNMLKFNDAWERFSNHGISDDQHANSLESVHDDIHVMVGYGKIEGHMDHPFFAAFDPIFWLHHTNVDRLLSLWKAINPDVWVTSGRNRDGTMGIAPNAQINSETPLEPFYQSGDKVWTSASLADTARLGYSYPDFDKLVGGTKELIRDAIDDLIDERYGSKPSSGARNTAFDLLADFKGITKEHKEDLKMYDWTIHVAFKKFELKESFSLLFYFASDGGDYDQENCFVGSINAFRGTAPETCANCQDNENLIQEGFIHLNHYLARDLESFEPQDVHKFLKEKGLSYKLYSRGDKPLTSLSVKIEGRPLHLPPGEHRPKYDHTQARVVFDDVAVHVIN

[1] = (§1) Antimelanogenic activity in mouse B16F10 cells assessed as inhibition of melanin production after 4 days; format: functional, cell-based; conditions: B16-F10, 96 h
In short: (§2)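 MSH-activated B16 melanoma cells were treated in triplicate, with the medium changed daily. After 4 d the cells were lysed in 1 N NaOH, and relative melanin in the lysate was read at 400 nm. Compounds were screened at 10 ppm, and those giving >50% inhibition were retested at other concentrations to derive IC50. Viability was checked by crystal violet staining read at 590 nm.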

B16-F10 = experiment: as §1; format: functional, cell-based; in short: as §2

SMILES	IC50 (Tyrosinase)	pIC50 [1]	inhibition (B16-F10)
COc1ccc(/C=C/C(=O)c2c(O)cc(OC)cc2OC)cc1 [FLAVOKAWAIN A]	Not Active		
COc1ccc(/C=C/C(=O)c2c(O)cc(OC)cc2OC)c(OC)c1	Not Active		
O=c1cc(CO)occ1O [KOJIC ACID]		< 3.30	
COc1cccc(/C=C/C(=O)c2c(O)cc(OC)cc2OC)c1	Not Active	5.51	
COc1cc(O)c(C(=O)/C=C/c2ccc(O)cc2O)c(OC)c1	Not Active	5.47	
COc1cc(O)c(C(=O)/C=C/c2ccc(O)c(O)c2)c(OC)c1	Not Active	4.50	
COc1cc(O)c(C(=O)/C=C/c2cccc(O)c2)c(OC)c1	Not Active	5.00	
COc1cc(O)c(C(=O)/C=C/c2ccc(O)cc2)c(OC)c1 [FLAVOKAWAIN C]	Not Active	5.16	Dose-dependent effect

The next lines start with results.

IC50 (Tyrosinase)	pIC50 [1]	SMILES	inhibition (B16-F10)
Not Active	5.11	COc1cc(O)c(C(=O)/C=C/c2ccccc2)c(OC)c1 [FLAVOKAWAIN B]	Dose-dependent effect
Not Active	5.42	COc1cc(O)c(C(=O)/C=C/c2ccccc2OC)c(OC)c1	
Not Active	5.64	COc1cc(O)c(C(=O)/C=C/c2ccccc2O)c(OC)c1	
Not Active	5.52	COc1cc(O)c(C(=O)/C=C/c2ccccc2C)c(OC)c1	
Not Active	5.00	COc1cc(O)c(C(=O)/C=C/c2c(C)cccc2C)c(OC)c1	
Not Active	5.60	CCc1ccccc1/C=C/C(=O)c1c(O)cc(OC)cc1OC	
Not Active	5.57	COc1cc(O)c(C(=O)/C=C/c2ccccc2C(C)C)c(OC)c1	
